How the values were obtained:
[1] = Displacement of [3H]flunitrazepam from GABA-A benzodiazepine receptor of rat brain
Outline: (§1)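 Rat brain radioligand displacement binding. IC50 values (μM) were derived by nonlinear regression from four or five concentrations of compound.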

Mus musculus = assay: Inhibition of locomotor activity in mouse after intraperitoneal administration; format: functional; conditions: Mus musculus, ip; read-out: ED50
[2] = target: Serotonin 1 (5-HT1) receptor (Rattus norvegicus, UniProt P28564+P30940+P19327+P28565); assay: Displacement of [3H]5-HT from serotonin-1 neurotransmitter receptor in rat brain; format: tissue-based; outline: as §1
[3] = target: Voltage-gated L-type calcium channel (Rattus norvegicus, UniProt P22002+Q02485+P27732); assay: Displacement of [3H]nitrendipine from L-type [Ca2+] channel of rat brain; format: tissue-based
Adenosine receptor A1 = target: T1, Adenosine receptor A1 (Rattus norvegicus, UniProt P25099); assay: Displacement of [3H]CHA (N6-Cyclohexyl adenosine) from adenosine A1 receptor in rat brain; format: tissue-based; outline: as §1
T1 sequence (P25099 whole entry): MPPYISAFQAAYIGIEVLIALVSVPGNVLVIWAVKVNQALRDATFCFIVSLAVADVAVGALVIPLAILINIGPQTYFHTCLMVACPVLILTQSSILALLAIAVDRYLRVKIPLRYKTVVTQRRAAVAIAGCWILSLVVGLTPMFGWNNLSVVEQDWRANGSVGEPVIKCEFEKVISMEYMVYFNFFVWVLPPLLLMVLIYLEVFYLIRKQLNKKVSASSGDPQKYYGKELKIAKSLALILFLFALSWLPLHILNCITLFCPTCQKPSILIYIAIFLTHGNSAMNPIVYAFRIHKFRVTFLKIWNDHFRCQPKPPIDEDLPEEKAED

D(1A) dopamine receptor = D(1A) dopamine receptor (Rattus norvegicus, UniProt P18901); assay: Displacement of [3H]cis-flupenthixol from Dopamine receptor D1 in rat brain; format: tissue-based
Chain of D(1A) dopamine receptor (P18901 whole entry): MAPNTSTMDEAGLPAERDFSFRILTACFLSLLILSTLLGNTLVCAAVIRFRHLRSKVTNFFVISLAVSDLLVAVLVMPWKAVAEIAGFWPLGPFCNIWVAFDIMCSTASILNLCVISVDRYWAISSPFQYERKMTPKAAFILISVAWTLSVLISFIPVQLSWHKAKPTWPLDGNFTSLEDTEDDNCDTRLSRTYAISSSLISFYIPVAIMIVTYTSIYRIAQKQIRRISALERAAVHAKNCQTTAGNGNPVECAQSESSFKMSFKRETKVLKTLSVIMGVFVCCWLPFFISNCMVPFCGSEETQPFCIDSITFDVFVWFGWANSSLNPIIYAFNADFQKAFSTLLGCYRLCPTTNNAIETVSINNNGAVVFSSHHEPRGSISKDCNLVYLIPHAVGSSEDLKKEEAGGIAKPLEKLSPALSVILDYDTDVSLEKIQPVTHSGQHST

[4] = target: Muscarinic acetylcholine receptor; assay: Displacement of [3H]quinuclidinyl benzilate(QNB) from Muscarinic acetylcholine receptor in rat brain; format: tissue-based; outline: as §1
[5] = target: T2, Adrenergic receptor alpha-2 (Rattus norvegicus, UniProt P22086+P19328+P22909); assay: Displacement of [3H]clonidine from alpha-2 adrenergic receptor in rat brain; format: tissue-based; outline: as §1
T2 sequence (P22086 whole entry): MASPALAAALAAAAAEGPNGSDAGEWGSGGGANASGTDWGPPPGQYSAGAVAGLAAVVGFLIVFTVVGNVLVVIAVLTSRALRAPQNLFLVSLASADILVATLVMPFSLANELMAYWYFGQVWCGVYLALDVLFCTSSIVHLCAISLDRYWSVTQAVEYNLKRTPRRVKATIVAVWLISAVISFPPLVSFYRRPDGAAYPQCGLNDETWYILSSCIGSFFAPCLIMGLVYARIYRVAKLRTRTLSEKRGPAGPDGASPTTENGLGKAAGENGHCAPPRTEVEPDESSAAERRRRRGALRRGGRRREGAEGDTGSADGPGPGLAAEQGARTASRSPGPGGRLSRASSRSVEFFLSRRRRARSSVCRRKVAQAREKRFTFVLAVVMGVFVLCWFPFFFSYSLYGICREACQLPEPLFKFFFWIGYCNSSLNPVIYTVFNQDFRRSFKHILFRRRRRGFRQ
T2 sequence (P19328 whole entry): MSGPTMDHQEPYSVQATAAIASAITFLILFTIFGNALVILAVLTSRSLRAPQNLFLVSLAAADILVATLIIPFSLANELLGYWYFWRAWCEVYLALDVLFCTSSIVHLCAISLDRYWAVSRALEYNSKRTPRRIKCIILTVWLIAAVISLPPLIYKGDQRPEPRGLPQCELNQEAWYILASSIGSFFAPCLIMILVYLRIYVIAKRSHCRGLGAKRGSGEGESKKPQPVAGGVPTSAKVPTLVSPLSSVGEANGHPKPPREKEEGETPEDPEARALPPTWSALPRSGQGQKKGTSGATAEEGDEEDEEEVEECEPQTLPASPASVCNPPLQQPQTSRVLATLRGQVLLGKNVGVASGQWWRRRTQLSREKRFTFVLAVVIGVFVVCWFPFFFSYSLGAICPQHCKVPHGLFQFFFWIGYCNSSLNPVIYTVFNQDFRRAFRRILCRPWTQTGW
T2 sequence (P22909 whole entry): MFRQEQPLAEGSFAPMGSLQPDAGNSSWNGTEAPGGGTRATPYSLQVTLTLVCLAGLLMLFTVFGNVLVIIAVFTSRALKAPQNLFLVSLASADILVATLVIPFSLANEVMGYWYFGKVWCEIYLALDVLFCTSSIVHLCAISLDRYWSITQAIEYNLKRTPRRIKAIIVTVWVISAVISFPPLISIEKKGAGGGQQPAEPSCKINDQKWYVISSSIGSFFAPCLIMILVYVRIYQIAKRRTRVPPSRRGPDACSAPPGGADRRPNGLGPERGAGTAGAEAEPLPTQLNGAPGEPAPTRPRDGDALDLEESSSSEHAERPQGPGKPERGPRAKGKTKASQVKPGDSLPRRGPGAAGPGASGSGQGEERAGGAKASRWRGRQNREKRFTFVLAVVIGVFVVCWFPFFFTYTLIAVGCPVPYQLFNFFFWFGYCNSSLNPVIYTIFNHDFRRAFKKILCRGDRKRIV

Rattus norvegicus [6] = assay: Inhibition of self-stimulation in rats after the compound administered through perorally; format: functional; conditions: po
Outline: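 Suppression of high base line self-stimulation in rats after oral dosing. Read-out is ED50 in mg/kg.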

Rattus norvegicus [7] = assay: Inhibition of Sidman avoidance in rats after peroral administration; format: functional; conditions: po
Outline: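 Continuous (Sidman) avoidance responding in rats with oral dosing. At least three doses per drug, four animals per dose. ED50 reported ± SEM.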

[8] = target: Serotonin 2 (5-HT2) receptor (Rattus norvegicus, UniProt P30994+P08909+P14842); assay: Displacement of [3H]spiroperidol from 5-hydroxytryptamine 2 receptor in rat brain; format: tissue-based; outline: as §1
Rattus norvegicus [9] = assay: Inhibition of locomotion in rats after the compound administered through perorally; format: functional; conditions: po
Outline: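 Oral dosing in rats, with spontaneous locomotor activity scored alongside ataxia. ED50 reported ± SEM.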

[10] = target: Beta-1 adrenergic receptor (Rattus norvegicus, UniProt P18090); assay: Displacement of [3H]DHA (Dihydroalprenolol) from beta-1 adrenergic receptor in rat brain; format: tissue-based; outline: as §1
Chain of Beta-1 adrenergic receptor (P18090 whole entry): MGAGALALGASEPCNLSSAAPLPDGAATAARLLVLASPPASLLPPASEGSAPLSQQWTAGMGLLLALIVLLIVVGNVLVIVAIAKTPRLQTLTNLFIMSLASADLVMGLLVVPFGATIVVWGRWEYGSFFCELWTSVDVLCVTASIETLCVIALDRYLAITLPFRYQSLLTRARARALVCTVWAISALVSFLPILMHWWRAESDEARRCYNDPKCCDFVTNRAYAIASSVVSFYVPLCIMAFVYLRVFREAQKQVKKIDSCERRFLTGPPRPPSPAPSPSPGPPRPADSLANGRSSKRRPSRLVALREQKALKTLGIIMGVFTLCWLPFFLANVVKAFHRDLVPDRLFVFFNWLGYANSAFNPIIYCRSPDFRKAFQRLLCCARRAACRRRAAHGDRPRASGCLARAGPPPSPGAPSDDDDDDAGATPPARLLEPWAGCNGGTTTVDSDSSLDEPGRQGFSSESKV

D(2) dopamine receptor = D(2) dopamine receptor (Rattus norvegicus, UniProt P61169); assay: Displacement of [3H]haloperidol from Dopamine receptor D2 in rat brain; format: tissue-based
Chain of D(2) dopamine receptor (P61169 whole entry): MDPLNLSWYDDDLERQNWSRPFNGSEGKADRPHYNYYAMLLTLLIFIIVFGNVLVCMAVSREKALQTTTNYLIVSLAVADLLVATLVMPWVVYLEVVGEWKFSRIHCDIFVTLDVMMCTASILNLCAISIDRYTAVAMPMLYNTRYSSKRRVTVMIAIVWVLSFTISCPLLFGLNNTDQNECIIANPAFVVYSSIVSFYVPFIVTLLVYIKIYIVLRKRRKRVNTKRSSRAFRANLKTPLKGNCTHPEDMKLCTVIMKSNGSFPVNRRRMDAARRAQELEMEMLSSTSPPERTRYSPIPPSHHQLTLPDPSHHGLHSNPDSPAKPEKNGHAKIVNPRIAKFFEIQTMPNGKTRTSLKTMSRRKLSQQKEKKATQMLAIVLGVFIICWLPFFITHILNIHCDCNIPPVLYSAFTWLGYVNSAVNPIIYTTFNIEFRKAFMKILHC

Monkey = assay: Inhibition of Sidman avoidance in squirrel monkeys after the compound administered through perorally; format: functional; conditions: in Saimiri, po
Outline: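 Oral dosing in squirrel monkeys trained on continuous (Sidman) avoidance responding. ED50 reported ± SEM.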

[11] = target: Beta-2 adrenergic receptor (Rattus norvegicus, UniProt P10608); assay: Displacement of [3H]DHA (Dihydroalprenolol) from beta-2 adrenergic receptor in rat brain; format: tissue-based; outline: as §1
Chain of Beta-2 adrenergic receptor (P10608 whole entry): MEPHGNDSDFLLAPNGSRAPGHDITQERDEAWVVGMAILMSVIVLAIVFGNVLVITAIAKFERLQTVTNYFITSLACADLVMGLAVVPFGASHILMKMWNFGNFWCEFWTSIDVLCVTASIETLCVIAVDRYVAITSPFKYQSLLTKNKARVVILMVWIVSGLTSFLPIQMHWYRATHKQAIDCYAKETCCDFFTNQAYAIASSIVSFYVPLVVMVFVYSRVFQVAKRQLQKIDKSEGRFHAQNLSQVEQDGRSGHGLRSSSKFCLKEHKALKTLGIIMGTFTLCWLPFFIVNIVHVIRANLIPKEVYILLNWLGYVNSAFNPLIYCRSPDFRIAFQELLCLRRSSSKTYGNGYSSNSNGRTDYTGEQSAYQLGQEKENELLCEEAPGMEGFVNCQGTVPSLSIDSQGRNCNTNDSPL

IC50 [1]: > 1 µM
IC50 [2]: > 10 µM
IC50 [3]: > 10 µM
IC50 (Adenosine receptor A1): > 10 µM
IC50 (D(1A) dopamine receptor): > 10 µM
IC50 [4]: > 10 µM
IC50 [5]: > 10 µM
IC50 [8]: > 10 µM
IC50 [10]: > 10 µM
IC50 (D(2) dopamine receptor): > 10 µM
IC50 [11]: > 10 µM
SMILES: CCC1CN2C(C)=Nc3c(C)nn(C)c3C2=N1 (stereo unspecified)
ED50 (Mus musculus): 23.7 mg/kg
ED50 (Rattus norvegicus [6]): 10.8 mg/kg
ED50 (Rattus norvegicus [7]): 19.2 mg/kg
ED50 (Rattus norvegicus [9]): 15.5 mg/kg
ED50 (Monkey): 7.25 mg/kg
